Source: ChEMBL document CHEMBL4354843, “Structure-Based Design of a Potent and Selective Covalent Inhibitor for SRC Kinase That Targets a P-Loop Cysteine” (J Med Chem, 2020)

How the values were obtained:
[1] = target: Activin receptor type-1B (Homo sapiens) (UniProt P36896); test: Binding affinity to wild-type human ACVR1B (S187 to I505 residues) expressed in bacterial expression system assessed as residual binding level at 1 uM by Kinomescan method relative to control
Procedure, shortened: (§1)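 KinomeScan, an active site-directed competition binding panel of 468 kinases. The test compound was at 1 μM. The readout is remaining kinase binding as a percentage of the DMSO control. Scores above 35% were treated as weak binding and not listed.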

[2] = target: Ankyrin repeat and protein kinase domain-containing protein 1 (Homo sapiens) (UniProt Q8NFD2); test: Binding affinity to wild-type human partial length ANKK1 (M1 to A305 residues) expressed in mammalian expression system assessed as residual binding level at 1 uM by Kinomescan method relative to control; procedure, shortened: as §1
[3] = target: Calcium/calmodulin-dependent protein kinase type 1 (Homo sapiens) (UniProt Q14012); test: Binding affinity to wild-type human full length CAMK1 (M1 to L370 residues) expressed in bacterial expression system assessed as residual binding level at 1 uM by Kinomescan method relative to control
Procedure, shortened: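 Active-site-directed KinomeScan competition binding panel covering 468 kinases, compound tested at 1 μM. Each readout is the kinase signal remaining with compound, expressed as a percentage of the DMSO control. […]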

[4] = target: Calcium/calmodulin-dependent protein kinase type II subunit delta (Homo sapiens) (UniProt Q13557); test: Binding affinity to wild-type human partial length CAMK2D (M1 to E329 residues) expressed in bacterial expression system assessed as residual binding level at 1 uM by Kinomescan method relative to control
[5] = target: Death-associated protein kinase 3 (Homo sapiens) (UniProt O43293); test: Binding affinity to wild-type human partial length DAPK3 (M1 to A277 residues) expressed in bacterial expression system assessed as residual binding level at 1 uM by Kinomescan method relative to control
[6] = tested on: Epidermal growth factor receptor (Homo sapiens), P00533 [L861Q]; test: Binding affinity to human partial length EGFR L861Q mutant (R669 to V1011 residues) expressed in bacterial expression system assessed as residual binding level at 1 uM by Kinomescan method relative to control
Procedure, shortened: (§2)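 KinomeScan active site-directed competition binding panel (468 kinases), compound tested at 1 μM. Result expressed as remaining kinase signal versus DMSO control (percent of control).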

[7] = target: Mitogen-activated protein kinase 7 (Homo sapiens) (UniProt Q13164); test: Binding affinity to wild-type human partial length ERK5 (M1 to A409 residues) expressed in bacterial expression system assessed as residual binding level at 1 uM by Kinomescan method relative to control
[8] = target: Tyrosine-protein kinase JAK1 (Homo sapiens) (UniProt P23458); test: Binding affinity to wild-type human partial length JAK1 JH2 pseudokinase domain (R537 to D855 residues) expressed in mammalian expression system assessed as residual binding level at 1 uM by Kinomescan method relative to control
[9] = target: Mitogen-activated protein kinase kinase kinase 15 (Homo sapiens) (UniProt Q6ZN16); test: Binding affinity to wild-type human partial length MAP3K15 (T625 to L932 residues) expressed in mammalian expression system assessed as residual binding level at 1 uM by Kinomescan method relative to control
Procedure, shortened: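 Active-site-directed competition binding panel of 468 kinases (KinomeScan), compound at 1 μM. The read-out is kinase remaining bound, given as a percentage of the DMSO control. […]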

[10] = target: Serine/threonine-protein kinase MARK2 (Homo sapiens) (UniProt Q7KZI7); test: Binding affinity to wild-type human partial length MARK2 (M1 to R450 residues) expressed in bacterial expression system assessed as residual binding level at 1 uM by Kinomescan method relative to control
[11] = target: Muscle, skeletal receptor tyrosine-protein kinase (Homo sapiens) (UniProt O15146); test: Binding affinity to wild-type human partial length MUSK (M553 to V869 residues) expressed in bacterial expression system assessed as residual binding level at 1 uM by Kinomescan method relative to control
[12] = target: Serine/threonine-protein kinase Nek9 (Homo sapiens) (UniProt Q8TD19); test: Binding affinity to wild-type human partial length NEK9 (P32 to R328 residues) expressed in bacterial expression system assessed as residual binding level at 1 uM by Kinomescan method relative to control
[13] = target: Mitogen-activated protein kinase 14 (Homo sapiens) (UniProt Q16539); test: Binding affinity to wild-type human full length p38-alpha (M1 to S360 residues) expressed in bacterial expression system assessed as residual binding level at 1 uM by Kinomescan method relative to control; procedure, shortened: as §1
[14] = target: Phosphatidylinositol 4,5-bisphosphate 3-kinase catalytic subunit delta isoform (Homo sapiens) (UniProt O00329); test: Binding affinity to wild-type human partial length PIK3CD (R108 to Q1044 residues) expressed in mammalian expression system assessed as residual binding level at 1 uM by Kinomescan method relative to control
[15] = target: Phosphatidylinositol 4-phosphate 5-kinase type-1 alpha (Homo sapiens) (UniProt Q99755); test: Binding affinity to wild-type human full length PIP5K1A (M1 to H562 residues) expressed in bacterial expression system assessed as residual binding level at 1 uM by Kinomescan method relative to control
Procedure, shortened: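 Active-site-directed competition binding panel (KinomeScan) covering 468 kinases. Test agent was screened at 1 μM. The read-out is the remaining kinase signal expressed relative to a DMSO control. Scores above 35%, taken as weak binding, were not reported.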

[16] = tested on: Proto-oncogene tyrosine-protein kinase receptor Ret (Homo sapiens), P07949 [M918T]; test: Binding affinity to human partial length RET M918T mutant (E713 to D1014 residues) expressed in bacterial expression system assessed as residual binding level at 1 uM by Kinomescan method relative to control; procedure, shortened: as §2
[17] = target: SNF-related serine/threonine-protein kinase (Homo sapiens) (UniProt Q9NRH2); test: Binding affinity to wild-type human partial length SNRK (M1 to E339 residues) expressed in mammalian expression system assessed as residual binding level at 1 uM by Kinomescan method relative to control
[18] = target: Serine/threonine-protein kinase 36 (Homo sapiens) (UniProt Q9NRP7); test: Binding affinity to wild-type human partial length STK36 (M1 to T271 residues) expressed in bacterial expression system assessed as residual binding level at 1 uM by Kinomescan method relative to control
Procedure, shortened: (§3)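 Active site-directed competition binding panel (KinomeScan, 468 kinases). Test compound at 1 μM. Read-out is kinase binding remaining versus DMSO control, expressed as percent of control. Scores above 35% are treated as weak binding.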

[19] = target: Non-receptor tyrosine-protein kinase TYK2 (Homo sapiens) (UniProt P29597); test: Binding affinity to wild-type human partial length TYK2 JH2 pseudokinase domain (G556 to D888 residues) expressed in mammalian expression system assessed as residual binding level at 1 uM by Kinomescan method relative to control
[20] = target: Serine/threonine-protein kinase VRK2 (Homo sapiens) (UniProt Q86Y07); test: Binding affinity to wild-type human partial length VRK2 (M1 to T336 residues) expressed in mammalian expression system assessed as residual binding level at 1 uM by Kinomescan method relative to control; procedure, shortened: as §3

Chain of Non-receptor tyrosine-protein kinase TYK2 (Homo sapiens) (P29597 whole entry, the tested form may be a part): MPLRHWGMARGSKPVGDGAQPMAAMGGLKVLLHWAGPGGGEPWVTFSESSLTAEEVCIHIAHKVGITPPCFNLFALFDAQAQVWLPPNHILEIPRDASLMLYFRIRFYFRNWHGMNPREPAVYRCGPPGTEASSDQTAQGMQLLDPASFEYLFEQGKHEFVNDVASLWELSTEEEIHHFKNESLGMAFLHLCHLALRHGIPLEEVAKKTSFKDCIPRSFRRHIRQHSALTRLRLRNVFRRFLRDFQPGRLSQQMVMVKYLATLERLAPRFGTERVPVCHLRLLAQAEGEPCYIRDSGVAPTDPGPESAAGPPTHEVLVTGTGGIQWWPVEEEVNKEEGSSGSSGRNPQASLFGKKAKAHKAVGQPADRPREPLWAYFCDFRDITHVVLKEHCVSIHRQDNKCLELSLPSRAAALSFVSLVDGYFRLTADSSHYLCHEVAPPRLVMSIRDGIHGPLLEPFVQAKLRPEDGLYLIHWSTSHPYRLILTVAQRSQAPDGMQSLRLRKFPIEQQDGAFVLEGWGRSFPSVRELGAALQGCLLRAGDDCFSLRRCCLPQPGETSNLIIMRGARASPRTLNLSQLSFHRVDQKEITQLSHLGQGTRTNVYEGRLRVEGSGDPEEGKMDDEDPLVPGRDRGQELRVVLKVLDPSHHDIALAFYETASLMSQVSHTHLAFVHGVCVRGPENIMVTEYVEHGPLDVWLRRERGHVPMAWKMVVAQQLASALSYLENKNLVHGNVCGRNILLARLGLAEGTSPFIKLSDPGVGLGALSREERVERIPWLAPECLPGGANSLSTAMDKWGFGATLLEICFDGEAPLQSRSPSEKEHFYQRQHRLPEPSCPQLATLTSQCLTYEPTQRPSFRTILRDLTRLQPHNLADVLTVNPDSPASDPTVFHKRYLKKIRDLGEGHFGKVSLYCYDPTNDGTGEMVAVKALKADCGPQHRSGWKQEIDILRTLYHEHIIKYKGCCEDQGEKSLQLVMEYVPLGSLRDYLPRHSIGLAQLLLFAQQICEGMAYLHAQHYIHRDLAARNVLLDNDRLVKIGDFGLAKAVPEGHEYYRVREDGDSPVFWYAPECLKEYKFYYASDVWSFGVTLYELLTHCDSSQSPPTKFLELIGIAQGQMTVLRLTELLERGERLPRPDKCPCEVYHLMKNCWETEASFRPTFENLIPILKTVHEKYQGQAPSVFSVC
Chain of Serine/threonine-protein kinase Nek9 (Homo sapiens) (Q8TD19 whole entry, the tested form may be a part): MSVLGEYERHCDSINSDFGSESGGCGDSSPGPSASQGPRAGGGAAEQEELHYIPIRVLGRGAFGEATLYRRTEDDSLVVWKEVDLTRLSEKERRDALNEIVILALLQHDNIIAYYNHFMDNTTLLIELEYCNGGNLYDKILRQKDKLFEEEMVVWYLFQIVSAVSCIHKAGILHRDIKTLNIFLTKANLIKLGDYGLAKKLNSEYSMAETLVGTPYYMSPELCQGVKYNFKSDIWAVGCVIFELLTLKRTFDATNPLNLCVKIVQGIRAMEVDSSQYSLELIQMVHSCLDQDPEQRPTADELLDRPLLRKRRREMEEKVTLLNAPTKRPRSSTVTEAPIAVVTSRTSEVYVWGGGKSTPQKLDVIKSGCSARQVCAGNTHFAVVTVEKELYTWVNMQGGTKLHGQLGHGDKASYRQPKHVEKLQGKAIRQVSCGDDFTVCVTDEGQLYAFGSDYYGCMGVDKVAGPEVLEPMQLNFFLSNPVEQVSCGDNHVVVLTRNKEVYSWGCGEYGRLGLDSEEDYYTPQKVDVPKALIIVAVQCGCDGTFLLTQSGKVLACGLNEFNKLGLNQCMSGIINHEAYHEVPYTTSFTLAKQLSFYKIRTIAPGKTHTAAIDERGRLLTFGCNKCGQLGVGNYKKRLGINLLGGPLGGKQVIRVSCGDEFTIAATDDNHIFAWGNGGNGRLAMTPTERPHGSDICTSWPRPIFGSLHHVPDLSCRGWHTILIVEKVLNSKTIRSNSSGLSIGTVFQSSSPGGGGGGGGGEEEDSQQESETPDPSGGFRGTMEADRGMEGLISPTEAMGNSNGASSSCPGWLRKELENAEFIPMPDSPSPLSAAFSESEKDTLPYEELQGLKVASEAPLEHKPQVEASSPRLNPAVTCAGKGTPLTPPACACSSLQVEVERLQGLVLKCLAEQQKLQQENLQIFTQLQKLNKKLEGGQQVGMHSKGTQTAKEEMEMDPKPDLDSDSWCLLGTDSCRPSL
Chain of Serine/threonine-protein kinase MARK2 (Homo sapiens) (Q7KZI7 whole entry, the tested form may be a part): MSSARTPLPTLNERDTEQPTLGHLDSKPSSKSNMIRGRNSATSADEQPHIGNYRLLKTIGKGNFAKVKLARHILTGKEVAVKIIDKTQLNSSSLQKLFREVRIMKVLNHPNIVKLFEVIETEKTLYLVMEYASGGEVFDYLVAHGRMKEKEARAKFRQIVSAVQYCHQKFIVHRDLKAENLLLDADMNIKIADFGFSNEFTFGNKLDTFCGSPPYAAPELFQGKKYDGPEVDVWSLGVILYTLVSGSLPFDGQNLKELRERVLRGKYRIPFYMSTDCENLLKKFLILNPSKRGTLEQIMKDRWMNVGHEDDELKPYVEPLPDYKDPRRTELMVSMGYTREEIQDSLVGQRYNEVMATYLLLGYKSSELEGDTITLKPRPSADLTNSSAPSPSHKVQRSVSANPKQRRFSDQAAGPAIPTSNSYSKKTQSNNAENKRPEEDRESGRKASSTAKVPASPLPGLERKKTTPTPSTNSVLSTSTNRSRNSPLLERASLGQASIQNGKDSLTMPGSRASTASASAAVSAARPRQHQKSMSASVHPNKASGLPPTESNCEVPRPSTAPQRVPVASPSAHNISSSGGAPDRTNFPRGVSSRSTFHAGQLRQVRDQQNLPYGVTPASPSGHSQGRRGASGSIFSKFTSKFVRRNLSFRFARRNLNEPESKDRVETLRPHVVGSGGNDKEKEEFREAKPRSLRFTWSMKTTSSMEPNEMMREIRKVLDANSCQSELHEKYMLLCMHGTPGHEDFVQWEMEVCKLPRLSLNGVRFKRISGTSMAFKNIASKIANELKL
Chain of Activin receptor type-1B (Homo sapiens) (P36896 whole entry, the tested form may be a part): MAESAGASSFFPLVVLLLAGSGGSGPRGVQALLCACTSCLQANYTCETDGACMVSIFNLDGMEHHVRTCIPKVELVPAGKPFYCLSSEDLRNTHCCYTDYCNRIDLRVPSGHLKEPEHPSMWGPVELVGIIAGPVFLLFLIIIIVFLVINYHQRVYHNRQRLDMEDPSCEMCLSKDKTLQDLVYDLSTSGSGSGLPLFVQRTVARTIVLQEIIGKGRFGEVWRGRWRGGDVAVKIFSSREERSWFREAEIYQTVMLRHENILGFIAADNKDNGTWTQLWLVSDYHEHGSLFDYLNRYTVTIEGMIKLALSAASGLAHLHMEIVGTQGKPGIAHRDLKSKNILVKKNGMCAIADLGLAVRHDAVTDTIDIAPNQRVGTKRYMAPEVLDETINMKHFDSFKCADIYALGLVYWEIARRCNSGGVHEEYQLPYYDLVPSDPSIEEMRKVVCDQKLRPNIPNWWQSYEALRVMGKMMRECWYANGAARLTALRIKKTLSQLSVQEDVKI
Chain of Ankyrin repeat and protein kinase domain-containing protein 1 (Homo sapiens) (Q8NFD2 whole entry, the tested form may be a part): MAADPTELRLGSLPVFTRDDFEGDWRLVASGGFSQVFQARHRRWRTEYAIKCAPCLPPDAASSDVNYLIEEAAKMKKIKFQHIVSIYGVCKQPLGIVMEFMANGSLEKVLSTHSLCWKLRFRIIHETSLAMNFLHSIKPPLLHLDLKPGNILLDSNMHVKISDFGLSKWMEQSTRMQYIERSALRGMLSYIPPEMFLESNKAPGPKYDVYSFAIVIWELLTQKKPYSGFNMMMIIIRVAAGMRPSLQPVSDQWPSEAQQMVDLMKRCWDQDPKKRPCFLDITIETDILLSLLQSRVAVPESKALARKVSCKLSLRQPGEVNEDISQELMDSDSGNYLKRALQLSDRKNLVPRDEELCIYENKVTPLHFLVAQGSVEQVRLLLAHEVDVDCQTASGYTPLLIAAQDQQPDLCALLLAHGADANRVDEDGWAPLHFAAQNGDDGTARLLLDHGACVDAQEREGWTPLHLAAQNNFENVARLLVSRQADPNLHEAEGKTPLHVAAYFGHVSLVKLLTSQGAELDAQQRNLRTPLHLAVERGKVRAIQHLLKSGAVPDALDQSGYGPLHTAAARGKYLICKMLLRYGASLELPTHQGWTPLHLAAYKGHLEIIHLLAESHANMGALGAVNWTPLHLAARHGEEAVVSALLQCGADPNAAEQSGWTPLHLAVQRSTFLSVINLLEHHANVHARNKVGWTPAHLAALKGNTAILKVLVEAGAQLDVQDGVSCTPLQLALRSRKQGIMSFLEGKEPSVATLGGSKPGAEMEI
Chain of Death-associated protein kinase 3 (Homo sapiens) (O43293 whole entry, looked up, the tested form may be a part): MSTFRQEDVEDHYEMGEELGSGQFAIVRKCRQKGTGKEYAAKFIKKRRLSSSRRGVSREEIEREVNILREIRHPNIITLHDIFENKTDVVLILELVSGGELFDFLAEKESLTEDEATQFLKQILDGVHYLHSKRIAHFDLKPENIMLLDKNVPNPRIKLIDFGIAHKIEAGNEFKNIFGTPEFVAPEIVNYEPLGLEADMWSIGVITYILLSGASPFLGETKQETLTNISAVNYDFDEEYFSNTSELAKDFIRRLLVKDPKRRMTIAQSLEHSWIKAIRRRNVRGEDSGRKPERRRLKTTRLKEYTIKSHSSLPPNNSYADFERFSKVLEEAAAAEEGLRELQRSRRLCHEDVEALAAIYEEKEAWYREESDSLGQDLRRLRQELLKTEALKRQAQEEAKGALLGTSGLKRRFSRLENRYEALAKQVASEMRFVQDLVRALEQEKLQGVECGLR
Chain of Mitogen-activated protein kinase 14 (Homo sapiens) (Q16539 whole entry, the tested form may be a part, canonical isoform): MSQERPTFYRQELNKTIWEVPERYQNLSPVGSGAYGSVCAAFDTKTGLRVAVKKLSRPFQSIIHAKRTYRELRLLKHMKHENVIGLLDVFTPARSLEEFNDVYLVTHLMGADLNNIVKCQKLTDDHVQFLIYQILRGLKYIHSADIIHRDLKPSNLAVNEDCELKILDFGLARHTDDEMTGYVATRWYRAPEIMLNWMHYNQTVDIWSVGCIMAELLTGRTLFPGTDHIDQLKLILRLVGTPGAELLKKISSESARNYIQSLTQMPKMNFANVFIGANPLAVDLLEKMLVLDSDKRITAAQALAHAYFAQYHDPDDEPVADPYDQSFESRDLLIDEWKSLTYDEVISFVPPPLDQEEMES

`C=CC(=O)Nc1ccccc1Nc1nc(Nc2ccc(N3CCN(C)CC3)cc2)ncc1C(=O)Nc1c(C)cccc1Cl` gave an Activity [1] of 93%, an Activity [2] of 98% and an Activity [3] of 100%. For the same compound, the Activity [4] was 100%, the Activity [5] was 100% and the Activity [6] was 55%. The Activity [7] was 92%, the Activity [8] was 100% and the Activity [9] was 80%. For the same compound, the Activity [10] was 100%, the Activity [11] was 100% and the Activity [12] was 100%. The Activity [13] was 28%, the Activity [14] was 100% and the Activity [15] was 100%. For the same compound, the Activity [16] was 87%, the Activity [17] was 100% and the Activity [18] was 47%. For the same compound, the Activity [19] was 100% and the Activity [20] was 71%.
